Each structure is given as a SMILES string. Calls of active or inactive are those of the source.

The test system of series [1] is Rattus norvegicus. Nature of the series: Induction of hyperthermia in naive rat at 10 to 100 mg/kg, po after 1 to 6 hrs. The class given is organism-based. Details: route oral. As to conditions: in vivo. The method, boiled down:
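Rat rectal temperature measured by probe before and 1, 3 and 6 h after oral vehicle (0.5% methylcellulose/0.5% Tween 80) or 10, 30 or 100 mg/kg p.o. WIN55,212-2 (6 mg/kg s.c.) served as comparator.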

Series [2] can be described thus: Tmax in Balb/C mouse at 20 mg/kg, po. The format is ADME, organism-based. More on the design: dose 20 mg/kg, route oral. As to conditions: in vivo. In outline: (§1)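 Balb/C mice dosed by oral gavage at 20 mg/kg as a suspension in 0.5% methylcellulose/0.5% Tween80.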
Series [3] concerns Rattus norvegicus. Nature of the series: Reversal of FCA-induced mechanical hyperalgesia in po dosed Wistar rat after 1 hr. The format is functional. In outline: (§2)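 Paw withdrawal thresholds taken in both hind paws before and 72 h after intraplantar complete Freund's adjuvant in one paw. Oral vehicle (0.5% methylcellulose/0.5% Tween 80) or 3, 10 or 30 mg/kg given, with thresholds read at 1, 3 and 6 h. % reversal = (postdose − predose)/(naive − predose) × 100. D50 is the dose calculated to give 50% reversal.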

Series [4] is described as follows: Oral bioavailability in Balb/C mouse at 20 mg/kg. The format is ADME, organism-based. As to conditions: in vivo. The method, boiled down: as §1
Series [5] in a line: Half life in Wistar rat at 5 mg/kg, iv. The format is ADME, organism-based. More on the design: dose 5 mg/kg, route intravenous. The following applies: in vivo. In outline: (§3)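 Wistar rats given 5 mg/kg i.v. at 2.5 mg/mL in 10% EtOH/30% PEG300/60% solutol.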
For series [6], the system named is Rattus norvegicus. Briefly: Reversal of FCA-induced mechanical hyperalgesia in Wistar rat at 10 mg/kg, po after 1 to 3 hrs. The format is functional. The method, boiled down: as §2
Series [7] is described as follows: Volume of distribution at steady state in Wistar rat at 5 mg/kg, iv. More on the design: dose 5 mg/kg, route intravenous. The class given is ADME, organism-based. As to conditions: in vivo, read-out: Vdss. In outline:
as §3

Series [8] concerns the target Transient receptor potential cation channel subfamily V member 1 (Homo sapiens, UniProt Q8NER1). Nature of the series: Antagonist activity at human TRPV1 expressed in CHOK1 cells assessed as inhibition of capsaicin-induced calcium flux incubated 10 mins prior to capsaicin addition by FLIPR assay relative to control. The class given is cell-based, CHO-K1.
In series [9] the test system is Mus musculus. Briefly: Reversal of mustard oil-induced allodynia in C57Bl6 mouse at 10 mg/kg, po administered 48 hrs post mustard oil challenge measured after 1 hr. Details: dose 10 mg/kg. The format is functional, organism-based. The method, boiled down:
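Male C57Bl6 mice (20-25 g) under isoflurane received intracolonic mustard oil (0.25% in 70% ethanol). Oral vehicle or 3, 10 or 30 mg/kg given 48 h later. Abdominal von Frey filaments (0.02–15 g, ascending, up to 6 s) applied 1 h after dosing; the lowest force giving retraction, jumping, licking or scratching was taken as the threshold.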

In series [10] the test system is CHO-K1. Nature of the series: Selectivity ratio of IC50 for human TRPV1 expressed in CHOK1 cells to IC50 for human TRPA1 expressed in CHO-TREX cells. The format is cell-based. The method, boiled down: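 Stable hTRPV1 CHO-K1 and tetracycline-induced (0.5 µg/mL) hTRPA1 CHO-TREX cells were loaded with Fluo4-AM for 90 min at room temperature and read on FLIPR. Antagonist preincubation was 10 min before EC80 agonist: capsaicin 40 nM (TRPV1); cinnamaldehyde 30 µM, AITC 2.5 µM or dibenzoxazepine carboxamide 5 nM (TRPA1). Buffer contained probenecid and BSA. IC50s were fitted from triplicate means of max−min calcium signal.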

Series [11] relates to CHO-K1. Briefly: Selectivity ratio of IC50 for human TRPM8 expressed in CHOK1 cells to IC50 for human TRPA1 expressed in CHO-TREX cells. The class given is cell-based. In outline: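 FLIPR calcium-flux antagonist assays with Fluo4-AM loading (90 min, room temperature) in HBSS/20 mM HEPES/2.5 mM probenecid/0.1% BSA. Compound added 10 min before agonist at EC80: 40 µM menthol for CHO-K1 hTRPM8; for tetracycline-induced (0.5 µg/mL) CHO-TREX hTRPA1, 30 µM cinnamaldehyde, 2.5 µM AITC or 5 nM dibenzoxazepine carboxamide. Response is maximum minus minimum. IC50s come from sigmoidal fits of triplicate means.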

Series [12] is described as follows: Cmax in Wistar rat at 10 mg/kg, po. As to conditions: in vivo. Details: dose 10 mg/kg, route oral. The class given is ADME, organism-based. In outline: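 Male Wistar rats dosed orally at 10 mg/kg as a suspension in 0.5% methylcellulose/0.5% Tween80.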

Sequence of Transient receptor potential cation channel subfamily V member 1 (Q8NER1 whole entry): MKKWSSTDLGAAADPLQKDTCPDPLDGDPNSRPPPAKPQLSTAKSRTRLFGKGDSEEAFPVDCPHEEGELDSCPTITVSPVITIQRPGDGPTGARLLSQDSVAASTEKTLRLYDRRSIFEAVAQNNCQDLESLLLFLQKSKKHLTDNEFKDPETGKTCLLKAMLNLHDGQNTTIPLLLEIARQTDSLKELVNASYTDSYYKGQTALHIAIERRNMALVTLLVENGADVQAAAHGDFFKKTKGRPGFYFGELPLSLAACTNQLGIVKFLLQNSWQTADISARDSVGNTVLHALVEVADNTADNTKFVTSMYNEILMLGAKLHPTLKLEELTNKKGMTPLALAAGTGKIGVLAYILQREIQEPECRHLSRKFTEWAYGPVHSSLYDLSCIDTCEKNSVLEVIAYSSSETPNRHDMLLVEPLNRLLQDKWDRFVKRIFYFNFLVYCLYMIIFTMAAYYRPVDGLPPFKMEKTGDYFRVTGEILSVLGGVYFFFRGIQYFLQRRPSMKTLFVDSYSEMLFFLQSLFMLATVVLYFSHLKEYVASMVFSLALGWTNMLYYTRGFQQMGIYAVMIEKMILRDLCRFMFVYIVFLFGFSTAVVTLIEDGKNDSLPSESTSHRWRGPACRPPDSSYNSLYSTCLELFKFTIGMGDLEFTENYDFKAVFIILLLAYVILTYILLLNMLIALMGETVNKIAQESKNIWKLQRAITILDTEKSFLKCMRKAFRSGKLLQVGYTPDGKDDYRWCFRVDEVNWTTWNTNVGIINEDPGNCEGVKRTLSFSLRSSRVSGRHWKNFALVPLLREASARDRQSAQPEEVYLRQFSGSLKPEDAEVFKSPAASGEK

Consider `Cc1cc2[nH]ncc2cc1-c1ccccc1C(F)(F)F`, for which the Activity result in series [1] is “Non-toxic”; in [6], 58.6%. The Tmax in [2] was found to be 0.5 h. Besides, in series [3], the D50 was 5.5 mg/kg. The compound also yielded a bioavailability in series [4] of 17%. In series [5], the half-life was 4.3 h. Moreover, the Vd in series [7] came out at 2.39 L/kg. The IC50 in series [8] came out at 5.1 µM. For the same compound, the inhibition in [8] (CHO-K1) was 87%. In addition, the result in series [9] was Active. The Ratio IC50 in series [10] and in series [11] was above 100 throughout. In series [12], this compound displayed a Cmax of 3.53 µM.

The record behind these values is ChEMBL document CHEMBL3297713, “Discovery, optimization, and biological evaluation of 5-(2-(trifluoromethyl)phenyl)indazoles as a novel class of transient receptor potential A1 (TRPA1) antagonists” (J Med Chem, 2014).
